In brackets after ≈: the same amount, converted by molar mass. Activity calls are given as the source filed them. The rule behind the calls is not given here.
How the values were obtained:
[1] = Terminal half life in male Balb/c mouse at 1 mg/kg, iv by LC-MS/MS analysis; type: ADME, organism-based; details: in vivo, read-out: beta t1/2 (converted)
Procedure, shortened: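 Balb/c mice dosed intravenously at 1 mg kg−1; plasma pharmacokinetic profile analysed for half-life, C0, AUC0−t and clearance.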

Staphylococcus aureus [2] = assay: Antibacterial activity against Staphylococcus aureus ATCC 29213 incubated for 24 hrs by Alamar blue staining based microdilution method; type: functional
Escherichia coli = assay: Antibacterial activity against Escherichia coli ATCC 25922 incubated for 24 hrs by Alamar blue staining based microdilution method; type: functional
[3] = Cytotoxicity in human HepG2 cells incubated for 24 hrs by MTT assay; type: toxicity, cell-based
Procedure, shortened: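 HepG2 cells, 1 × 10^4 per well in DMEM/10% FBS, 24 h attachment; compounds 200 to 0.19 μg ml−1 for 24 h at 37 °C, 5% CO2; MTT 2.5 mg ml−1 for 3 h, formazan in DMSO, OD 570 nm; doxorubicin 10 μM control.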

Staphylococcus aureus [4] = assay: Inhibition of biofilm formation of Staphylococcus aureus ATCC 29213 incubated for 27 hrs by absorbance based method; type: functional, organism-based
Staphylococcus aureus [5] = assay: Disruption of pre-formed biofilms of Staphylococcus aureus ATCC 29213 at 4 to 6 times MIC incubated for 24 hrs by absorbance based method relative to control; type: functional
Staphylococcus aureus [6] = assay: Antibacterial activity against Ciprofloxacin-sensitive Staphylococcus aureus […] by Alamar blue staining based analysis; type: functional
Staphylococcus aureus [7] = assay: Antibacterial activity against Staphylococcus aureus SA-1199B overexpressing NorA by Alamar blue staining based analysis; type: functional
Staphylococcus aureus [8] = assay: Antibacterial activity against Staphylococcus aureus SA-K2191 overexpressing MsrA by Alamar blue staining based analysis; type: functional
Staphylococcus aureus [9] = assay: Antibacterial activity against Staphylococcus aureus SA-K2192 overexpressing TetK by Alamar blue staining based analysis; type: functional
Staphylococcus aureus [10] = assay: Synergistic antibacterial activity against methicillin-resistant Staphylococcus aureus ATCC 15187 assessed as fractional inhibitory concentration index at 0.075 ug/ml incubated up to 24 hrs in presence of rifampicin by checkerboard analysis; type: functional; details: dose 0.075 µg/ml
Procedure, shortened: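 Checkerboard microdilution in cation-adjusted MHB, done per CLSI. The compound and partner antibiotic were dissolved in DMSO. The antibiotic was serially diluted across the plate and the compound was twofold serially diluted into the wells to make the combinations. Each well received 0.1 ml of inoculum, a 0.5 McFarland suspension (1.5 × 10^8 CFU ml−1) diluted 1:100 in MHB. Plates were incubated 24 h at 37 °C, then read with Alamar blue (0.04%). FIC index was calculated.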

Staphylococcus aureus [11] = assay: Bacteriostatic activity against Staphylococcus aureus ATCC 29213 assessed as reduction in bacterial count incubated for 2 to 24 hrs by time-kill assay; type: functional, organism-based; details: time 2-24 hrs
Staphylococcus aureus [12] = assay: Bactericidal activity against methicillin-resistant Staphylococcus aureus ATCC 15187 assessed as reduction in bacterial count incubated for 2 to 24 hrs by time-kill assay; type: functional, organism-based; details: time 2-24 hrs
Staphylococcus aureus [13] = assay: Bactericidal activity against methicillin-resistant Staphylococcus aureus ATCC 15187 assessed as reduction in bacterial count at 1 to 4 times MIC by time-kill assay; type: functional, organism-based; details: time 2-24 hrs
Staphylococcus aureus [14] = assay: Bactericidal activity against methicillin-resistant Staphylococcus aureus ATCC 15187 assessed as reduction in bacterial count at 4 times MIC measured for 2 hrs by time-kill assay; type: functional, organism-based
Staphylococcus aureus [15] = assay: Induction of resistance development in methicillin-resistant Staphylococcus aureus ATCC 15187 at 0.5 MIC measured after […]; type: functional, organism-based; details: 0.5 M
Procedure, shortened: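 Bacteria serially passaged under sublethal drug exposure over 20 days, with MIC redetermined at each passage; vancomycin and norfloxacin as controls.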

Staphylococcus aureus [16] = assay: Induction of resistance development in methicillin-resistant Staphylococcus aureus ATCC 15187 assessed as fold increase in MIC at 0.5 MIC measured after 20 passages relative to control; type: functional
Procedure, shortened: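 Bacteria were serially passaged for 20 days after exposure to a sublethal drug concentration. MIC was determined at each passage. Vancomycin and norfloxacin were run as control agents.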

Staphylococcus aureus [17] = assay: Induction of morphological disruption in methicillin-resistant Staphylococcus aureus ATCC 15187 incubated for 2 to 6 hrs by SEM analysis; type: functional, organism-based; details: time 2-6 hrs
Procedure, shortened: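 Bacteria incubated for 2 h and 6 h at 1×, 2× and 4× MIC, with vancomycin and daptomycin at 1× and 2× MIC and untreated cells; cell morphology imaged by scanning electron microscopy.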

Staphylococcus aureus [18] = assay: Induction of membrane permeabilization in methicillin-resistant Staphylococcus aureus ATCC 15187 at 1 to 8 times MIC measured after 80 mins by PI staining based analysis relative to control; type: functional; details: 1.333 h
Procedure, shortened: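 Propidium iodide uptake measured over time in bacteria exposed to 1×, 2×, 4× and 8× MIC, with vancomycin 4× and 8× MIC and a blank control; percentage membrane permeabilization read up to 80 min.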

Staphylococcus aureus [19] = assay: Antibacterial activity against methicillin-resistant Staphylococcus aureus ATCC 15187 infected in mouse RAW264.7 cells assessed as bacterial eradication by colony counting method based microdilution method; type: functional, organism-based
Procedure, shortened: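 RAW 264.7 macrophages infected with MRSA, then treated at multiples of MIC non-toxic to the cells, with vancomycin control; intracellular bacterial load counted as CFU ml−1; compared with infection control by one-way ANOVA.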

[20] = Protein binding in plasma (unknown origin); type: ADME, cell-free
[21] = Efflux ratio of permeability across basal to apical side over apical to basal side in human Caco-2 cells; type: ADME, cell-based
[22] = C0 in male Balb/c mouse at 1 mg/kg, iv by LC-MS/MS analysis; type: ADME, organism-based; details: in vivo
Procedure, shortened: (§1)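 Balb/c mice dosed 1 mg kg−1 intravenously or 30 mg kg−1 orally (2.5 mg kg−1 oral also given); plasma PK parameters derived.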

[23] = AUC (0 to infinity) in male Balb/c mouse at 1 mg/kg, iv by LC-MS/MS analysis; type: ADME, organism-based; details: in vivo; procedure, shortened: as §1
[24] = Terminal half life in male Balb/c mouse at 30 mg/kg, po by LC-MS/MS analysis; type: ADME, organism-based; details: in vivo, read-out: beta t1/2 (converted); procedure, shortened: as §1
[25] = AUC (0 to t) in male Balb/c mouse at 30 mg/kg, po by LC-MS/MS analysis; type: ADME, organism-based; details: in vivo; procedure, shortened: as §1
[26] = AUC (0 to infinity) in male Balb/c mouse at 30 mg/kg, po by LC-MS/MS analysis; type: ADME, organism-based; details: in vivo; procedure, shortened: as §1
[27] = Clearance in male Balb/c mouse at 30 mg/kg, po by LC-MS/MS analysis; type: ADME, organism-based; details: in vivo; procedure, shortened: as §1
[28] = Volume of distribution in male Balb/c mouse at 30 mg/kg, po by LC-MS/MS analysis; type: ADME, organism-based; details: in vivo; procedure, shortened: as §1
Staphylococcus aureus [29] = assay: Antibacterial activity against methicillin-resistant Staphylococcus aureus ATCC 15187 infected in male Balb/c/c mouse assessed as reduction in bacterial load in kidney at 50 to 100 mg/kg measured after 24 hrs by colony counting method; type: functional, organism-based; details: dose 50-100 mg/kg
Procedure, shortened: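 Mouse peritonitis model: 0.1 ml MRSA suspension (10^8 CFU ml−1) given intraperitoneally; treatment intraperitoneal at 50 or 100 mg kg−1 at 2 and 5 h post-infection, with saline and vancomycin (50 mg kg−1) controls; killed at 24 h; kidney and lung homogenates plated on Mueller–Hinton agar with 20 μg ml−1 ciprofloxacin, 24 h; CFU ml−1; unpaired t-test.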

For `CCCc1nn(C)c2c(Nc3ccc(O)cc3)nc(-c3ccc([N+](=O)[O-])o3)nc12`, which half-life [1] is on record?
The half-life was 30 min.

And the MIC (Staphylococcus aureus [2])?
Its MIC is 0.64 µg/mL (≈ 1.62 µM).

What about the MIC (Escherichia coli) of the same compound?
Its MIC is “inactive”.

What about the IC50 at 24 h [3] of the same compound?
The IC50 at 24 h was over 50 µg/mL.

What about the inhibition (Staphylococcus aureus [4]) of the same compound?
The inhibition was “Dose-dependent-effect”.

What about the Activity (Staphylococcus aureus [5]) of the same compound?
The Activity was 30%.

What about the MIC (Staphylococcus aureus [6]) of the same compound?
The MIC was 0.3 µg/mL (≈ 0.761 µM).

What about the MIC (Staphylococcus aureus [7]) of the same compound?
The MIC was 0.6 µg/mL (≈ 1.52 µM).

And the MIC (Staphylococcus aureus [8])?
Its MIC is 0.15 µg/mL (≈ 0.38 µM).

What about the MIC (Staphylococcus aureus [9]) of the same compound?
The MIC was 0.3 µg/mL (≈ 0.761 µM).

What about the “fractional inhibitory concentration index (FICI)” value (Staphylococcus aureus [10]) of the same compound?
Its value is 0.5.

And the Activity (Staphylococcus aureus [11])?
The Activity was “Dose-dependent-effect”.

What about the Activity (Staphylococcus aureus [12]) of the same compound?
The Activity was “Dose-dependent-effect”.

And the Activity (Staphylococcus aureus [13])?
Its Activity is “Time-dependent-effect”.

What about the Activity (Staphylococcus aureus [14]) of the same compound?
The Activity was “Active”.

What about the Activity (Staphylococcus aureus [15]) of the same compound?
Its Activity is “inactive”.

And the “fold change (FC)” value (Staphylococcus aureus [16])?
Its value is 3200.

What about the Activity (Staphylococcus aureus [17]) of the same compound?
The Activity was “Active”.

What about the Activity (Staphylococcus aureus [18]) of the same compound?
The Activity was 45%.

And the Activity (Staphylococcus aureus [19])?
The Activity was “Dose-dependent-effect”.

What about the PPB [20] of the same compound?
The PPB was 99.1%.

What about the efflux ratio [21] of the same compound?
Its efflux ratio is 1.3.

And the C0 [22]?
The C0 was 552 ng/mL.

What about the AUC(0-inf) [23] of the same compound?
Its AUC(0-inf) is 94.8 ng·h/mL.

What about the half-life [24] of the same compound?
The half-life was 21 min.

What about the AUC(0-t) [25] of the same compound?
Its AUC(0-t) is 3150 ng·h/mL.

And the AUC(0-inf) [26]?
The AUC(0-inf) was 3150 ng·h/mL.

And the CL/F [27]?
The CL/F was 159 mL/min/kg.

And the Vd [28]?
Its Vd is 4.75 L/kg.

And the Activity (Staphylococcus aureus [29])?
The Activity was “Active; Significantly Greater Effect Was Observed At 50 Mg/Kg Compared To Vancomycin”.
